Measurements as given in ChEMBL document CHEMBL3120126, “Discovery of hepatitis C virus NS3-4A protease inhibitors with improved barrier to resistance and favorable liver distribution” (J Med Chem, 2014).

Key:
[1] = Volume of distribution at steady state in rat at 4 mg/kg, iv; assay type: ADME, organism-based; set-up: dose 4 mg/kg, route intravenous; details: in vivo, read-out: Vdss
Method in brief: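 Rats received intravenous dosing in a vehicle of 70% PEG-400.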

Liver = experiment: Liver-to-plasma partition coefficient in rat
[2] = Oral bioavailability in rat at 10 mg/kg; assay type: ADME, organism-based; details: in vivo
Method in brief: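 Bioavailability was derived from rat oral dosing in 1% N-methyl-2-pyrrolidone, 0.5% Methocel and 0.3% Tween-80, compared with intravenous dosing in a 70% PEG-400-based vehicle.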

[3] = Drug uptake in rat liver after 8 hrs; assay type: ADME, tissue-based; details: read-out: Drug uptake
[4] = AUC in rat at 10 mg/kg, po; assay type: ADME, organism-based; set-up: dose 10 mg/kg, route oral; details: plasma
[5] = Cmax in rat at 10 mg/kg, po; assay type: ADME, organism-based; set-up: dose 10 mg/kg, route oral; details: in vivo

SMILES | Vd [1] [L/kg] | Kp (Liver) | bioavailability [2] [%] | concentration at 8 h [3] [µM] | AUC [4] [µM·h] | Cmax [5] [µM]
COc1ccc2c(O[C@@H]3C[C@H]4C(=O)N[C@]5(C(=O)NS(=O)(=O)C6CC6)C[C@H]5/C=C\CCCCC[C@H](NC(=O)c5ccn(CC(F)F)n5)C(=O)N4C3)cc(OC(C)C)nc2c1C | 0.86 | 323 | 6.1 | 6.5 | 0.36 | 0.3
COc1ccc2c(O[C@@H]3C[C@H]4C(=O)N[C@]5(C(=O)NS(=O)(=O)C6(C)CC6)C[C@H]5/C=C\CCCCC[C@H](NC(=O)c5ccn(C)n5)C(=O)N4C3)cc(OC(C)C)nc2c1C | 0.97 | > 1500 | 14 | 56 | 1.4 | 1.3
COc1ccc2c(O[C@@H]3C[C@H]4C(=O)N[C@]5(C(=O)NS(=O)(=O)C6(C)CC6)C[C@H]5/C=C\CCCCC[C@H](NC(=O)c5cnn(C)n5)C(=O)N4C3)cc(OC(C)C)nc2c1C | 2 | > 1500 | 16 | 73 | 1.4 | 0.87
COc1ccc2c(O[C@@H]3C[C@H]4C(=O)N[C@]5(C(=O)NS(=O)(=O)C6CC6)C[C@H]5/C=C\CCCCC[C@H](NC(=O)c5ccn(CC(F)(F)F)n5)C(=O)N4C3)cc(OC(C)C)nc2c1C | 3.3 | 360 | 11 | 11 | 1.3 | 0.88
